Most compounds without a hit are left out; they make up all but 2.9% or so of the library.
Apaf-1 inh: human Apaf-1 inhibition | reconstituted apoptosome caspase-3 activity, DEVD-Rh110 fluorescence | inhibition, % at 20 µM | hit rate 0.71% among 330,000; active = inhibition of at least 40% at 20 µM
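Assay system – apoptosome proteins · Medium – Hepes buffer, pH 7.5 · Also added – cytochrome c with DEVD-Rh110 · Timing – 30 min compound preincubation, 50 min activation, room temperature · Detection – Rh110 fluorescence, excitation 480 nm, emission 540 nm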
PfG6PD inh: PfG6PD (Plasmodium falciparum) enzyme inhibition | PfGluPho enzyme, NADPH resazurin-diaphorase fluorescence | inhibition, % at 20 µM | hit rate 0.78% among 350,000 | AID 504690;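 active = inhibition reaching at least a set limit at 20 µM in the primary screen, cut at about 59% in these data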
M18AAP inhibitor: blocks P. falciparum M18 aspartyl aminopeptidase; recombinant PfM18AAP, H-Glu-NHMec fluorogenic cleavage; inhibition, % at 7.35 µM; hit rate 1.2% among 290,000; AID 1822;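 active = inhibition above the campaign mean inhibition over all tested compounds plus 3 SD, cut at about 28% in these data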
ZTA counter: counter-screen for EBNA-1 inhibitors: inhibitors of Epstein-Barr virus ZTA | P03206 | ZTA-DNA binding, fluorescence polarization | inhibition, % at 11 µM | hit rate 0.15% among 320,000; in the data active = inhibition above about 33%
Target sequence (P03206 whole entry, looked up): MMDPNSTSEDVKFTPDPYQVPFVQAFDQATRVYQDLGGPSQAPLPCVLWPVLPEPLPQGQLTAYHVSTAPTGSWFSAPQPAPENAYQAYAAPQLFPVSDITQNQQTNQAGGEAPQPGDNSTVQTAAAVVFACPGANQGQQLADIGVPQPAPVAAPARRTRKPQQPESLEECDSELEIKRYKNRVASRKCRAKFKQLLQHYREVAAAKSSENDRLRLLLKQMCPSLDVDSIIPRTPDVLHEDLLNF
UBC13 inh: blocks human UBC13 polyubiquitin chain formation. TR-FRET. hit rate 0.47% among 330,000. P61088. inhibition, % at 20 µM; in the data active = inhibition above about 45%, passing the limit was not always enough
Target sequence (P61088 whole entry, looked up): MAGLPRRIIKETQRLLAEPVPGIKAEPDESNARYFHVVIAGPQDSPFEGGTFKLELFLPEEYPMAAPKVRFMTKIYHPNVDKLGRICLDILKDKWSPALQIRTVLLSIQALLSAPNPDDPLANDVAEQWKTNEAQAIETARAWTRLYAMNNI
EBNA-1 inh: blocks EBNA-1 binding to DNA; AID 1950; inhibition, % at 14.8 µM; EBNA-1 DNA binding, fluorescence polarization; hit rate 0.34% among 300,000; in the data active = inhibition above about 28%
Zta DNA confirm: EBV ZTA DNA binding inhibition, confirmation; Zta-ZRE DNA binding, fluorescence polarization; shares compounds with ZTA counter; hit rate 30% among 320; inhibition, % at 11.1 µM;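 active = mean inhibition across triplicate runs above the hit threshold derived for the original primary screen, cut at about 33% in these data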
EBNA-1 counter: counter-screen for ZTA inhibitors: EBNA-1 DNA binding inhibition; shares compounds with ZTA counter; fluorescence polarization; inhibition, % at 14.8 µM; 320 tested, under 10 active; AID 2362; call rule not given here
Large screens that a line does not name were inactive (follow-up assays come after a bar, where shown).

CC1CCCN(C2(O)C(=O)Nc3ccc(Cl)cc32)C1 (stereo unspecified)	none
COc1cc(/C=C/C(=O)/C=C(O)/C=C/c2ccc(O)c(OC)c2)ccc1O	ZTA counter 34 (no result: M18AAP inhibitor, EBNA-1 inh) | Zta DNA confirm inactive | EBNA-1 counter inactive
Cc1ccc(C(=O)NC(Cc2ccccc2C(F)(F)F)C(=O)O)cc1 (stereo unspecified)	none (no result: M18AAP inhibitor, ZTA counter, UBC13 inh, EBNA-1 inh)
Cc1cc(C)n(CCC(=O)Nc2cccc(F)c2)n1	none
C#CCOCCOCCOCCNc1nc(N2CCOCC2)nc(N2CCN(C(=O)[C@H](CCCCN)n3cc([C@@H](N)CO)nn3)CC2)n1	ZTA counter 168 | Zta DNA confirm inactive | EBNA-1 counter inactive
O=C(O)/C=C\c1cc2c(cc1[N+](=O)[O-])OCO2	none
O=C(CCn1c(=S)[nH]c2cc3c(cc2c1=O)OCO3)NCc1ccccc1Cl	none
CC(=O)Oc1ccc(N(C(C)=O)S(=O)(=O)c2ccc(C)cc2C)c2ccccc12	none (no result: ZTA counter, EBNA-1 inh)
CCOc1ccccc1C(=O)NC(C)CCc1ccccc1 (stereo unspecified)	none (no result: M18AAP inhibitor)
COc1cc(C#Cc2c(-c3cncn3C)n(C)c3ccc(-c4cnc(OC)nc4)cc23)cc(OC)c1	Apaf-1 inh 42, ZTA counter 38 (no result: M18AAP inhibitor, EBNA-1 inh) | Zta DNA confirm inactive | EBNA-1 counter inactive
CCN(c1ccccc1)S(=O)(=O)c1ccc(Cl)c(C(=O)N(CC2CCCO2)C2CCS(=O)(=O)C2)c1 (stereo unspecified)	none
O=C(Nc1cc(S(=O)(=O)N2CCOCC2)ccc1N1CCOCC1)c1ccc(Cl)nc1	ZTA counter 34 | Zta DNA confirm inactive | EBNA-1 counter inactive
COc1ccc(C(=O)Nc2ccc(C(=O)Nc3cccnc3)cc2)cc1	ZTA counter 52 | Zta DNA confirm inactive | EBNA-1 counter inactive
O=C1c2ccccc2C(=O)N1CC(=O)N1c2ccccc2CCc2ccccc21	none
CCOC(=O)[C@H]1[C@H]2COc3cc(OC)ccc3[C@@H]2N2C(=O)[C@@H](CO)NC(=O)[C@@]12C	none (no result: PfG6PD inh, M18AAP inhibitor, ZTA counter, EBNA-1 inh)
OCc1nc2ccccc2n1/N=C/c1cccs1	none
COc1ccc(-c2cc(C(=O)Nc3c(C)nn(Cc4ccccc4)c3C)no2)cc1	none
C[C@@H]1CN([C@@H](C)CO)C(=O)c2cccc(NC(=O)Nc3ccc4c(c3)OCO4)c2O[C@H]1CN(C)S(=O)(=O)c1cn(C)cn1	none (no result: M18AAP inhibitor, ZTA counter, EBNA-1 inh)
CC(C)c1onc(C(=O)NCCc2ccccc2)c1[N+](=O)[O-]	none
Fc1ccc(/C=N/NC2=Nc3cccc4cccc2c34)cc1	ZTA counter 179 | Zta DNA confirm inactive | EBNA-1 counter inactive
CN(C)c1ccc(N/C=C/C(=O)c2ccco2)cc1	ZTA counter 91 | Zta DNA confirm inactive | EBNA-1 counter inactive
Cc1ccccc1/C=N/n1c(COc2ccccc2)n[nH]c1=S	none (no result: ZTA counter, EBNA-1 inh)
CC1=NN(c2cccc(C(=O)O)c2)C(=O)/C1=C\C=C\c1ccco1	ZTA counter 70 | Zta DNA confirm 67 | EBNA-1 counter inactive
COc1ccccc1N(CC(O)COc1ccccc1C)S(=O)(=O)c1ccccc1 (stereo unspecified)	none
CCNS(=O)(=O)c1ccc(Br)c(OC)c1	none
O=c1[nH]c(-c2ccc(Cl)cc2)nc(=S)[nH]1	ZTA counter 46 | Zta DNA confirm inactive | EBNA-1 counter inactive
COc1cc(/C=C2\S/C(=N/S(=O)(=O)Cc3ccccc3)NC2=O)c([N+](=O)[O-])cc1OC	ZTA counter 39 | Zta DNA confirm inactive | EBNA-1 counter inactive
CCCCNC(=S)N1CCN(C(c2ccccc2)c2ccccc2)CC1	ZTA counter 43 | Zta DNA confirm inactive | EBNA-1 counter inactive
O=C(CN1C(=O)/C(=C/c2ccco2)SC1=S)Nc1ccc(C(=O)O)c(O)c1	M18AAP inhibitor 47, ZTA counter 57 | Zta DNA confirm inactive | EBNA-1 counter inactive
COc1cccc(OC)c1C(=O)Nc1nc2ccc([N+](=O)[O-])cc2s1	none
COC(CNC(=O)c1ccc(CS(=O)(=O)c2c(Cl)cccc2Cl)o1)OC	none
CCC(=O)Nc1nc2ccc3sc(C)nc3c2s1	ZTA counter 35 | Zta DNA confirm inactive | EBNA-1 counter inactive
CCn1c(CSc2nnc(-c3ccncc3)n2CCOC)nc2cc(C(=O)O)ccc21	ZTA counter 37 | Zta DNA confirm inactive | EBNA-1 counter inactive
Nc1nc(Nc2ccccc2F)sc1C(=O)c1ccccc1	ZTA counter 52 | Zta DNA confirm inactive | EBNA-1 counter inactive
Cn1c2ccccc2c(=O)n2c(=O)c3ccccc3cc12	Apaf-1 inh 98, ZTA counter 43 (no result: PfG6PD inh) | Zta DNA confirm 33 | EBNA-1 counter inactive
COc1cccc(-n2cc(C(=O)NC(C)C)c3ccccc3c2=O)c1	ZTA counter 155 | Zta DNA confirm inactive | EBNA-1 counter inactive
COc1ccc(CCC(=O)Nc2ccc3c(c2)OCCO3)cc1	ZTA counter 55 | Zta DNA confirm inactive | EBNA-1 counter inactive
CN(C)c1ccc(N/C=C/C(=O)c2ccc(F)cc2)cc1	ZTA counter 78 | Zta DNA confirm inactive | EBNA-1 counter inactive
O=C(O)c1ccc([N+](=O)[O-])nc1	none (no result: Apaf-1 inh, M18AAP inhibitor, ZTA counter, UBC13 inh, EBNA-1 inh)

Compound activity: PubChem, several laboratories
